ChEMBL document CHEMBL3872252, “New bithiazolyl hydrazones: Novel synthesis, characterization and antitubercular evaluation” (Bioorg Med Chem Lett, 2017)
≈ marks a conversion by molar mass, not a printed value.

Key:
Staphylococcus aureus [1] = assay: Growth inhibition of Staphylococcus aureus at 30 ug/ml; assay type: functional; conditions: read-out: GI
[2] = Antitubercular activity against Mycobacterium tuberculosis H37Ra ATCC 25177 dormant stage measured on day 12 by XTT reduction menadione based two-fold dilution assay; assay type: functional; conditions: ATCC 25177, 288 h
How it was run: (§1)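 M. tuberculosis H37Ra ATCC 25177 was exposed to 0.7–100 μg/mL in two-fold steps (0.7, 1.5, 3.1 … 100). Active stage was read after 8 days and dormant stage after 12 days of incubation. Inhibition was read by XTT reduction menadione assay (XRMA), absorbance 470 nm. MIC90 is the concentration giving ≥90% inhibition (µg/mL).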

Escherichia coli [3] = assay: Antibacterial activity against Escherichia coli; assay type: functional
[4] = Selectivity index, ratio of GI50 for human THP1 cells to MIC90 for Mycobacterium tuberculosis H37Ra ATCC 25177 active stage; assay type: toxicity, cell-based, THP-1; conditions: read-out: Selectivity Index
How it was run: (§2)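 Cytotoxicity was measured on human MCF-7, HCT116 and THP-1 cells by MTT assay, with paclitaxel as reference. GI50 is the concentration inhibiting 50% of cell growth. The selectivity index is GI50 for the given cell line divided by MIC90 for the given mycobacterial strain and stage.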

Bacillus subtilis [5] = assay: Antibacterial activity against Bacillus subtilis; assay type: functional
[6] = Selectivity index, ratio of GI50 for human HCT116 cells to MIC90 for Mycobacterium bovis BCG ATCC 35743 active stage; assay type: toxicity, cell-based, HCT-116; conditions: read-out: Selectivity Index; how it was run: as §2
[7] = Selectivity index, ratio of GI50 for human THP1 cells to MIC90 for Mycobacterium bovis BCG ATCC 35743 dormant stage; assay type: toxicity, cell-based, THP-1; conditions: read-out: Selectivity Index
How it was run: (§3)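 Cytotoxicity was measured on human MCF-7, HCT116 and THP-1 cells by MTT assay, with paclitaxel as reference. The selectivity index is GI50 for the given cell line divided by MIC90 for the given mycobacterial strain and stage.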

Escherichia coli [8] = assay: Growth inhibition of Escherichia coli at 3 ug/ml; assay type: functional; conditions: read-out: GI
How it was run: (§4)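 Screened against Gram-negative E. coli and P. aeruginosa and Gram-positive S. aureus and B. subtilis. Compound was tested at 3 µg/ml, and the read-out is percent growth inhibition.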

Staphylococcus aureus [9] = assay: Growth inhibition of Staphylococcus aureus at 3 ug/ml; assay type: functional; conditions: read-out: GI; how it was run: as §4
Pseudomonas aeruginosa [10] = assay: Growth inhibition of Pseudomonas aeruginosa at 30 ug/ml; assay type: functional; conditions: read-out: GI
Escherichia coli [11] = assay: Growth inhibition of Escherichia coli at 30 ug/ml; assay type: functional; conditions: read-out: GI
Pseudomonas aeruginosa [12] = assay: Growth inhibition of Pseudomonas aeruginosa at 3 ug/ml; assay type: functional; conditions: read-out: GI; how it was run: as §4
[13] = Selectivity index, ratio of GI50 for human HCT116 cells to MIC90 for Mycobacterium bovis BCG ATCC 35743 dormant stage; assay type: toxicity, cell-based, HCT-116; conditions: read-out: Selectivity Index; how it was run: as §3
[14] = Cytotoxicity against human THP1 cells by MTT assay; assay type: toxicity, cell-based, THP-1; conditions: for GI50: THP1 cells; for GI90: thp-1
[15] = Cytotoxicity against human HCT116 cells by MTT assay; assay type: toxicity, cell-based, HCT-116; conditions: for GI50: HCT116 cells; for GI90: hct-116
[16] = Selectivity index, ratio of GI50 for human HCT116 cells to MIC90 for Mycobacterium tuberculosis H37Ra ATCC 25177 dormant stage; assay type: toxicity, cell-based, HCT-116; conditions: read-out: Selectivity Index; how it was run: as §3
Bacillus subtilis [17] = assay: Growth inhibition of Bacillus subtilis at 30 ug/ml; assay type: functional; conditions: read-out: GI
[18] = Selectivity index, ratio of GI50 for human MCF7 cells to MIC90 for Mycobacterium tuberculosis H37Ra ATCC 25177 dormant stage; assay type: toxicity, cell-based; conditions: read-out: Selectivity Index; how it was run: as §3
[19] = Selectivity index, ratio of GI50 for human THP1 cells to MIC90 for Mycobacterium bovis BCG ATCC 35743 active stage; assay type: toxicity, cell-based, THP-1; conditions: read-out: Selectivity Index; how it was run: as §2
[20] = Selectivity index, ratio of GI50 for human THP1 cells to MIC90 for Mycobacterium tuberculosis H37Ra ATCC 25177 dormant stage; assay type: toxicity, cell-based, THP-1; conditions: read-out: Selectivity Index; how it was run: as §3
Pseudomonas aeruginosa [21] = assay: Growth inhibition of Pseudomonas aeruginosa at 10 ug/ml; assay type: functional; conditions: read-out: GI
[22] = Antitubercular activity against Mycobacterium bovis BCG ATCC 35743 active stage measured on day 8 by nitrate reductase based two-fold dilution assay; assay type: functional, Mycobacterium bovis BCG str. ATCC 35743; conditions: Mycobacterium tuberculosis variant bovis BCG, ATCC 35743, 192 h
[23] = Selectivity index, ratio of GI50 for human MCF7 cells to MIC90 for Mycobacterium bovis BCG ATCC 35743 dormant stage; assay type: toxicity, cell-based; conditions: read-out: Selectivity Index; how it was run: as §3
[24] = Antitubercular activity against Mycobacterium tuberculosis H37Ra ATCC 25177 active stage measured on day 8 by XTT reduction menadione based two-fold dilution assay; assay type: functional; conditions: ATCC 25177, 192 h; how it was run: as §1
Bacillus subtilis [25] = assay: Growth inhibition of Bacillus subtilis at 10 ug/ml; assay type: functional; conditions: read-out: GI
[26] = Antitubercular activity against Mycobacterium tuberculosis H37Ra ATCC 25177 active stage infected in human THP1 cells measured on day 8 by nitrate reductase assay; assay type: functional, THP-1; conditions: ATCC 25177, 192 h
Staphylococcus aureus [27] = assay: Antibacterial activity against Staphylococcus aureus; assay type: functional
Pseudomonas aeruginosa [28] = assay: Antibacterial activity against Pseudomonas aeruginosa; assay type: functional
[29] = Cytotoxicity against human MCF7 cells by MTT assay; assay type: toxicity, cell-based; conditions: for GI50: MCF7 cells; for GI90: mcf7
[30] = Antitubercular activity against Mycobacterium tuberculosis H37Ra ATCC 25177 dormant stage infected in human THP1 cells measured on day 12 by nitrate reductase assay; assay type: functional, THP-1; conditions: ATCC 25177, 288 h
Escherichia coli [31] = assay: Growth inhibition of Escherichia coli at 10 ug/ml; assay type: functional; conditions: read-out: GI
[32] = Selectivity index, ratio of GI50 for human HCT116 cells to MIC90 for Mycobacterium tuberculosis H37Ra ATCC 25177 active stage; assay type: toxicity, cell-based, HCT-116; conditions: read-out: Selectivity Index; how it was run: as §2
[33] = Selectivity index, ratio of GI50 for human MCF7 cells to MIC90 for Mycobacterium bovis BCG ATCC 35743 active stage; assay type: toxicity, cell-based; conditions: read-out: Selectivity Index; how it was run: as §2
[34] = Selectivity index, ratio of GI50 for human MCF7 cells to MIC90 for Mycobacterium tuberculosis H37Ra ATCC 25177 active stage; assay type: toxicity, cell-based; conditions: read-out: Selectivity Index; how it was run: as §2
Bacillus subtilis [35] = assay: Growth inhibition of Bacillus subtilis at 3 ug/ml; assay type: functional; conditions: read-out: GI; how it was run: as §4
Staphylococcus aureus [36] = assay: Growth inhibition of Staphylococcus aureus at 10 ug/ml; assay type: functional; conditions: read-out: GI
[37] = Antitubercular activity against Mycobacterium bovis BCG ATCC 35743 dormant stage measured on day 12 by nitrate reductase based two-fold dilution assay; assay type: functional, Mycobacterium bovis BCG str. ATCC 35743; conditions: Mycobacterium tuberculosis variant bovis BCG, ATCC 35743, 288 h

Compound `C/C(=N\Nc1nc(-c2ccc(C)cc2)cs1)c1sc(-c2ccccc2)nc1C` has an inhibition of growth at 30 µg/mL (Staphylococcus aureus [1]) of 97.1%, an IC50 [2] of 0.075 µg/mL (≈ 0.185 µM) and an MIC90 [2] greater than 100 µg/mL. For the same compound, the IC50 (Escherichia coli [3]) was 0.454 µg/mL (≈ 1.12 µM), the MIC (Escherichia coli [3]) was 1.43 µg/mL (≈ 3.53 µM) and the selectivity ratio [4] was 1. The IC50 (Bacillus subtilis [5]) was 0.742 µg/mL (≈ 1.83 µM), the MIC (Bacillus subtilis [5]) was 2.95 µg/mL (≈ 7.29 µM) and the selectivity ratio [6] was 5. The selectivity ratio [7] was 2, the inhibition of growth at 3 µg/mL (Escherichia coli [8]) was 92.2% and the inhibition of growth at 3 µg/mL (Staphylococcus aureus [9]) was 91.9%. For the same compound, the inhibition of growth at 30 µg/mL (Pseudomonas aeruginosa [10]) was 98.8%, the inhibition of growth at 30 µg/mL (Escherichia coli [11]) was 97% and the inhibition of growth at 3 µg/mL (Pseudomonas aeruginosa [12]) was 93.4%. For the same compound, the selectivity ratio [13] was 2, the GI50 [14] was greater than 100 µg/mL and the GI90 [14] was greater than 100 µg/mL. The GI50 [15] was greater than 100 µg/mL, the GI90 [15] was greater than 100 µg/mL and the selectivity ratio [16] was 1. For the same compound, the inhibition of growth at 30 µg/mL (Bacillus subtilis [17]) was 96.9%, the selectivity ratio [18] was 1 and the selectivity ratio [19] was 5. It also gave a selectivity ratio [20] of 1, an inhibition of growth at 10 µg/mL (Pseudomonas aeruginosa [21]) of 95.6% and an IC50 [22] of 5.21 µg/mL (≈ 12.9 µM). The MIC90 [22] was 19.7 µg/mL (≈ 48.6 µM), the selectivity ratio [23] was 2 and the IC50 [24] was 0.16 µg/mL (≈ 0.395 µM). For the same compound, the MIC90 [24] was greater than 100 µg/mL, the inhibition of growth at 10 µg/mL (Bacillus subtilis [25]) was 93.5% and the MIC90 [26] was greater than 100 µg/mL. For the same compound, the IC50 (Staphylococcus aureus [27]) was 0.624 µg/mL (≈ 1.54 µM), the MIC (Staphylococcus aureus [27]) was 2.46 µg/mL (≈ 6.08 µM) and the IC50 (Pseudomonas aeruginosa [28]) was 0.587 µg/mL (≈ 1.45 µM). It also gave an MIC (Pseudomonas aeruginosa [28]) of 1.53 µg/mL (≈ 3.78 µM), a GI50 [29] greater than 100 µg/mL and a GI90 [29] greater than 100 µg/mL. The MIC90 [30] was greater than 100 µg/mL, the inhibition of growth at 10 µg/mL (Escherichia coli [31]) was 94.1% and the selectivity ratio [32] was 1. It also gave a selectivity ratio [33] of 5, a selectivity ratio [34] of 1 and an inhibition of growth at 3 µg/mL (Bacillus subtilis [35]) of 91.3%. It also gave an inhibition of growth at 10 µg/mL (Staphylococcus aureus [36]) of 94%, an IC50 [37] of 5.29 µg/mL (≈ 13.1 µM) and an MIC90 [37] of 57.5 µg/mL (≈ 142 µM).

Work on `C/C(=N\Nc1nc(-c2ccc(Cl)cc2)cs1)c1sc(-c2ccccc2)nc1C` yielded an inhibition of growth at 30 µg/mL (Staphylococcus aureus [1]) of 89.2%, an IC50 [2] of 0.24 µg/mL (≈ 0.565 µM) and an MIC90 [2] greater than 100 µg/mL. For the same compound, the selectivity ratio [4] was 1, the selectivity ratio [6] was 1 and the selectivity ratio [7] was 1. The inhibition of growth at 3 µg/mL (Escherichia coli [8]) was 69.1%, the inhibition of growth at 3 µg/mL (Staphylococcus aureus [9]) was 67.1% and the inhibition of growth at 30 µg/mL (Pseudomonas aeruginosa [10]) was 90.6%. The inhibition of growth at 30 µg/mL (Escherichia coli [11]) was 89.7%, the inhibition of growth at 3 µg/mL (Pseudomonas aeruginosa [12]) was 67.7% and the selectivity ratio [13] was 1. For the same compound, the GI50 [14] was greater than 100 µg/mL, the GI90 [14] was greater than 100 µg/mL and the GI50 [15] was greater than 100 µg/mL. It also gave a GI90 [15] greater than 100 µg/mL, a selectivity ratio [16] of 1 and an inhibition of growth at 30 µg/mL (Bacillus subtilis [17]) of 88.4%. The selectivity ratio [18] was 1, the selectivity ratio [19] was 1 and the selectivity ratio [20] was 1. It also gave an inhibition of growth at 10 µg/mL (Pseudomonas aeruginosa [21]) of 80.3%, an IC50 [22] of 17 µg/mL (≈ 40 µM) and an MIC90 [22] of 77.8 µg/mL (≈ 183 µM). For the same compound, the selectivity ratio [23] was 1, the IC50 [24] was 0.12 µg/mL (≈ 0.282 µM) and the MIC90 [24] was greater than 100 µg/mL. It also gave an inhibition of growth at 10 µg/mL (Bacillus subtilis [25]) of 77.7%, an MIC90 [26] greater than 100 µg/mL and a GI50 [29] greater than 100 µg/mL. It also gave a GI90 [29] greater than 100 µg/mL, an MIC90 [30] greater than 100 µg/mL and an inhibition of growth at 10 µg/mL (Escherichia coli [31]) of 80.4%. For the same compound, the selectivity ratio [32] was 1, the selectivity ratio [33] was 1 and the selectivity ratio [34] was 1. For the same compound, the inhibition of growth at 3 µg/mL (Bacillus subtilis [35]) was 64.5%, the inhibition of growth at 10 µg/mL (Staphylococcus aureus [36]) was 79.3% and the IC50 [37] was 26.6 µg/mL (≈ 62.5 µM). For the same compound, the MIC90 [37] was 83.7 µg/mL (≈ 197 µM).
